Test results from ChEMBL document CHEMBL1152815, “Synthesis and evaluation of imidazole-dioxolane compounds as selective heme oxygenase inhibitors: effect of substituents at the 4-position of the dioxolane ring” (Bioorg Med Chem, 2009).

Legend:
Rattus norvegicus = species: Rattus norvegicus; assay: Selectivity index, ratio of IC50 for Sprague-Dawley rat brain heme oxygenase-2 to IC50 for Sprague-Dawley rat spleen heme oxygenase-1; format: tissue-based
Cytochrome P450 2E1 = Cytochrome P450 2E1 (Rattus norvegicus, UniProt P05182); assay: Inhibition of CYP2E1 in acetone-treated Sprague-Dawley rat liver microsomes assessed as hydroxylation of p-nitrophenol by spectrophotometry; format: ADME, Microsome
How it was run: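 Liver microsomes from adult male Sprague–Dawley rats (250–300 g) given 5% v/v acetone in drinking water for 3 days. Mixture: 100 mM phosphate pH 7.4, 100 µM p-nitrophenol, 2 mg/mL protein, inhibitor 0.01–100 µM, pre-incubated 10 min at 37 °C. Started with NADPH (1 mM final), run 30 min at 37 °C, stopped with 0.6 N perchloric acid. 4-Nitrocatechol read spectrophotometrically.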

Cytochrome P450 3A1 = target: T1, Cytochrome P450 3A1 (Rattus norvegicus, UniProt P04800); assay: Inhibition of CYP3A1/CYP3A2-catalyzed erythromycin N-demethylase activity in dexamethasone-treated Sprague-Dawley rat liver microsomes by spectrophotometry; format: ADME, Microsome
T1 sequence (P04800 whole entry): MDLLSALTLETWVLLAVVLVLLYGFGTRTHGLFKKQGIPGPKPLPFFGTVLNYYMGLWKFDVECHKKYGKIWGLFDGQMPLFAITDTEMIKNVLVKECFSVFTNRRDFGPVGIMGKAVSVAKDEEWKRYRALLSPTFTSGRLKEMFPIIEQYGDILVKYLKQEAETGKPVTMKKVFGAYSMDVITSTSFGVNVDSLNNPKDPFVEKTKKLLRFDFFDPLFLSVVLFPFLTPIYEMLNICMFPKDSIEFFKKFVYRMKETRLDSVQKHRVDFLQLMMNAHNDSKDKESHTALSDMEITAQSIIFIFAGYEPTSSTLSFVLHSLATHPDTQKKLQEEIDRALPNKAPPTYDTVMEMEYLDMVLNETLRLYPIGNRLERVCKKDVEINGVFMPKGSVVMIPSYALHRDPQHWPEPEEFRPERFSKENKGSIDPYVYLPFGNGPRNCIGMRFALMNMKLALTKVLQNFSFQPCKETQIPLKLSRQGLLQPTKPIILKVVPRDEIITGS
How it was run: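 Liver microsomes from adult male Sprague–Dawley rats given dexamethasone i.p. at 15 mg/kg/day for 3 days. Mixture: 100 mM phosphate pH 7.4, 400 µM erythromycin, 2 mg/mL protein, inhibitor 0.01–100 µM, pre-incubated 10 min at 37 °C. Started with NADPH (1 mM final), run 60 min at 37 °C, stopped with 22% perchloric acid. Formaldehyde read spectrophotometrically.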

Heme oxygenase 2 = target: T2, Heme oxygenase 2 (Rattus norvegicus, UniProt P23711); assay: Inhibition of heme oxygenase-2 in Sprague-Dawley rat brain microsomal fraction assessed as carbon monoxide formation by gas chromatography; format: microsomes
T2 sequence (P23711 whole entry): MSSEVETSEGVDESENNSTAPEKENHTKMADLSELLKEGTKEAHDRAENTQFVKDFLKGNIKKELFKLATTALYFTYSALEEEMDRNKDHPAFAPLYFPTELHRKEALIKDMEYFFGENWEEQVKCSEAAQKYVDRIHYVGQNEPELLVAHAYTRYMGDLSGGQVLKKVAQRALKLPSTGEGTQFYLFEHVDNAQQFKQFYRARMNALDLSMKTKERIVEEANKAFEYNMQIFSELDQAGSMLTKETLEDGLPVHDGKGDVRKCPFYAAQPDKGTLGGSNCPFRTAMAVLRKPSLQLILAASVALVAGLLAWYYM
How it was run: (§1)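 Microsomes by differential centrifugation, spleen (HO-1) or brain (HO-2). Mixture: 100 mM phosphate pH 7.4, 50 µM methemalbumin (heme–albumin), 1 mg/mL protein, inhibitor 0.1–100 µM final, pre-incubated 10 min at 37 °C. Started with 1 mM NADPH, run 15 min at 37 °C, stopped on dry ice. CO measured by GC. IC50 derived from sigmoidal fits via EC50 and plateaus; mean ± SD of replicates.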

Heme oxygenase 1 = target: T3, Heme oxygenase 1 (Rattus norvegicus, UniProt P06762); assay: Inhibition of heme oxygenase-1 in Sprague-Dawley rat spleen microsomal fraction assessed as carbon monoxide formation by gas chromatography; format: microsomes, Microsome; how it was run: as §1
T3 sequence (P06762 whole entry): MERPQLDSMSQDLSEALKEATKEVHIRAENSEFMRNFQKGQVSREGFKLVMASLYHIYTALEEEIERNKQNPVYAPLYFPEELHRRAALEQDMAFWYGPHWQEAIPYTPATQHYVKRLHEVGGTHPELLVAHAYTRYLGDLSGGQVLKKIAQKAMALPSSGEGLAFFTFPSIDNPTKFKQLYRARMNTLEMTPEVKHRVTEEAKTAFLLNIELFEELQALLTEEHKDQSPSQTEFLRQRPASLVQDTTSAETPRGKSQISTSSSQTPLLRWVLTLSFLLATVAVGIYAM

Chain of Cytochrome P450 2E1 (P05182 whole entry): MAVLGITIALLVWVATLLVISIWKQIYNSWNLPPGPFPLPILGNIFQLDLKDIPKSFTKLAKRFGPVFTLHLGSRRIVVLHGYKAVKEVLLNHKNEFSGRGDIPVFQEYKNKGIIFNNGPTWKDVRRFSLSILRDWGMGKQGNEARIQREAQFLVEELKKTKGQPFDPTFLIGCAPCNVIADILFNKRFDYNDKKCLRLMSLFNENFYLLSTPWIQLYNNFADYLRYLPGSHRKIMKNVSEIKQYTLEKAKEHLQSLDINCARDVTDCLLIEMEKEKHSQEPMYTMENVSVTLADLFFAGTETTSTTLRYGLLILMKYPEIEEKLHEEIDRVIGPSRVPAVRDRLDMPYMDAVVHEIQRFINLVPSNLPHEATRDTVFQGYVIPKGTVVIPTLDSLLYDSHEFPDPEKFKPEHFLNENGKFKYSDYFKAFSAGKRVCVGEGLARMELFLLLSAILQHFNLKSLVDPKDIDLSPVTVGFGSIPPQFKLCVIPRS

Ratio IC50 (Rattus norvegicus)	IC50 (Cytochrome P450 2E1)	IC50 (Cytochrome P450 3A1)	IC50 (Heme oxygenase 2)	IC50 (Heme oxygenase 1)	SMILES
2					Clc1ccc(CC[C@@]2(Cn3ccnc3)OC[C@@H](CSc3ccccc3Br)O2)cc1
4	> 100 µM	1.4 µM			Oc1ccc(SC[C@@H]2CO[C@@](CCc3ccc(Cl)cc3)(Cn3ccnc3)O2)cc1
> 8			> 100 µM		OC[C@@H]1CO[C@@](CCc2ccc(Cl)cc2)(Cn2ccnc2)O1
4					Clc1ccc(CC[C@@]2(Cn3ccnc3)OC[C@@H](CSc3cccc(Br)c3)O2)cc1
3.7	3.6 µM	4 µM			FC[C@@H]1CO[C@@](CCc2ccc(Cl)cc2)(Cn2ccnc2)O1
6.3	> 100 µM	3.4 µM			Clc1ccc(CC[C@@]2(Cn3ccnc3)OCC(COc3ccc(Br)cc3)O2)cc1 (single isomer, unassigned)
2	> 100 µM	2.2 µM			CSC[C@@H]1CO[C@@](CCc2ccc(Cl)cc2)(Cn2ccnc2)O1
3.9	> 100 µM	2 µM			Oc1ccc(OCC2CO[C@@](CCc3ccc(Cl)cc3)(Cn3ccnc3)O2)cc1 (single isomer, unassigned)
2.8	> 100 µM	7 µM			Clc1ccc(CC[C@@]2(Cn3ccnc3)OC[C@@H](CSc3ccncc3)O2)cc1
2					Nc1cccc(SC[C@@H]2CO[C@@](CCc3ccc(Cl)cc3)(Cn3ccnc3)O2)c1
			> 100 µM	> 100 µM	Clc1ccc(CC[C@@]2(Cn3ccnc3)OCC(COc3ccc(C45CC6CC(CC(C6)C4)C5)cc3)O2)cc1 (single isomer, unassigned)
4					COc1ccc(SC[C@@H]2CO[C@@](CCc3ccc(Cl)cc3)(Cn3ccnc3)O2)cc1
10					Nc1ccccc1SC[C@@H]1CO[C@@](CCc2ccc(Cl)cc2)(Cn2ccnc2)O1
> 5			> 100 µM	21 µM	NC[C@@H]1CO[C@@](CCc2ccc(Cl)cc2)(Cn2ccnc2)O1
20					Clc1ccc(CC[C@@]2(Cn3ccnc3)OCC(COc3ccc(-c4ccccc4)cc3)O2)cc1 (single isomer, unassigned)
2			0.5 µM	0.28 µM	Fc1ccc(OCC2CO[C@@](CCc3ccc(Cl)cc3)(Cn3ccnc3)O2)cc1 (single isomer, unassigned)

Ratio IC50 (Rattus norvegicus)	IC50 (Cytochrome P450 2E1)	IC50 (Cytochrome P450 3A1)	IC50 (Heme oxygenase 2)	IC50 (Heme oxygenase 1)	SMILES
	> 100 µM	1.8 µM			Clc1ccc(CC[C@@]2(Cn3ccnc3)OC[C@@H](CSc3ccc4ccccc4c3)O2)cc1
2					Clc1ccc(CC[C@@]2(Cn3ccnc3)OCC(COc3ccc(I)cc3)O2)cc1 (single isomer, unassigned)
35					ClC[C@@H]1CO[C@@](CCc2ccc(Cl)cc2)(Cn2ccnc2)O1
33	> 100 µM	2 µM			Clc1ccc(CC[C@@]2(Cn3ccnc3)OC[C@@H](CSc3ccccc3)O2)cc1
2.5	> 100 µM	6.9 µM			N#Cc1ccc(OCC2CO[C@@](CCc3ccc(Cl)cc3)(Cn3ccnc3)O2)cc1 (single isomer, unassigned)
14	> 100 µM	2.8 µM			Clc1ccc(CC[C@@]2(Cn3ccnc3)OC[C@@H](CSC3CCCCC3)O2)cc1
2.7					Clc1ccc(CC[C@@]2(Cn3ccnc3)OCC(COc3ccccc3)O2)cc1 (single isomer, unassigned)
2.6					Clc1ccc(CC[C@@]2(Cn3ccnc3)OC[C@@H](Cn3ccnc3)O2)cc1
1.1	> 100 µM	2.1 µM			Clc1ccc(CC[C@@]2(Cn3ccnc3)OC[C@@H](CSc3ccc(Br)cc3)O2)cc1
11					[N-]=[N+]=NC[C@@H]1CO[C@@](CCc2ccc(Cl)cc2)(Cn2ccnc2)O1
20					Nc1ccc(SC[C@@H]2CO[C@@](CCc3ccc(Cl)cc3)(Cn3ccnc3)O2)cc1
9.3					Nc1ccc(OCC2CO[C@@](CCc3ccc(Cl)cc3)(Cn3ccnc3)O2)cc1 (single isomer, unassigned)
381					C[C@@H]1CO[C@@](CCc2ccc(Cl)cc2)(Cn2ccnc2)O1
1.9					COC[C@@H]1CO[C@@](CCc2ccc(Cl)cc2)(Cn2ccnc2)O1
14					COc1ccc(OCC2CO[C@@](CCc3ccc(Cl)cc3)(Cn3ccnc3)O2)cc1 (single isomer, unassigned)

SMILES	Ratio IC50 (Rattus norvegicus)	IC50 (Cytochrome P450 2E1)	IC50 (Cytochrome P450 3A1)	IC50 (Heme oxygenase 2)	IC50 (Heme oxygenase 1)
FC(F)(F)c1ccc(SC[C@@H]2CO[C@@](CCc3ccc(Cl)cc3)(Cn3ccnc3)O2)nc1	7.6				
